Measured values: ChEMBL document CHEMBL1124349, “Novel benzodiazepine receptor partial agonists: oxadiazolylimidazobenzodiazepines” (J Med Chem, 1989)

Legend:
[1] = target: GABA-A receptor; anion channel; test: Inhibition of radiolabeled antagonist [3H]-Ro- 15-1788 binding to benzodiazepine receptor from rat cortical membranes; assay type: cell membranes, Membrane
In short: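 Rat (Sprague–Dawley, 250-300 g) cortical membranes, water-washed and frozen at -20 °C ≥18 h, then washed repeatedly in Krebs/HEPES pH 7.4. Nonspecific binding with 3 μM clonazepam. Filtration, scintillation counting.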

[2] = target: GABA-A receptor; anion channel (Rattus norvegicus) (UniProt O09028+P15431+P18506+P18508+P19969+P20236+P23574+P23576+P28471+P28473+P30191+P62813+P63079+P63138+Q91ZM7+Q9ES14); test: Ratio of binding affinity to the GABA-A receptor in the presence and absence of GABA; assay type: protein-complex assay
In short: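 [3H]-Ro 15-1788 displacement in washed rat cortical membranes (Krebs/HEPES pH 7.4, nipecotic acid 10^-4 M, 30 °C, 60 min) run with and without GABA at 0.3 mM. Nonspecific binding was defined by 3 μM clonazepam, and read-out was filtration with scintillation counting. The value is the ratio of the affinities obtained with GABA and without it.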

Row | Compound | IC50 [1] | GABA shift [2]
1 | CC(C)c1noc(-c2ncn3c2CN=C(c2ccccc2Cl)c2cc(Cl)ccc2-3)n1 | 45 nM | 1.81
2 | CCCc1noc(-c2ncn3c2CN=C(c2ccccc2)c2ccccc2-3)n1 | 43 nM | 1.8
3 | Cc1noc(-c2ncn3c2CN=C(c2ccccc2Cl)c2ccccc2-3)n1 | 31 nM | 1.29
4 | Cc1noc(-c2ncn3c2CN=C(c2ccccc2)c2c(Cl)cccc2-3)n1 | 3.4 nM | 1.67
5 | CCCc1nc(-c2ncn3c2CN=C(c2ccccc2Cl)c2cc(Cl)ccc2-3)no1 | 8.2 nM | 1.81
6 | CCCc1noc(-c2ncn3c2CN=C(c2ccccc2Cl)c2cc(Cl)ccc2-3)n1 | 34 nM | 2.92
7 | CCCc1nc(-c2ncn3c2CN=C(c2ccccc2)c2c(F)cccc2-3)no1 | 5.3 nM | 2.06
8 | CCc1nc(-c2ncn3c2CN=C(c2ccccc2)c2c(F)cccc2-3)no1 | 7.5 nM | 1.82
9 | CCc1noc(-c2ncn3c2CN(C)C(=O)c2c(Cl)cccc2-3)n1 | 9.7 nM | 1.43
10 | CCCc1noc(-c2ncn3c2CN(C)C(=O)c2c(Cl)cccc2-3)n1 | 6 nM | 1.53
11 | Cc1nc(-c2ncn3c2CN=C(c2ccccc2)c2c(Cl)cccc2-3)no1 | 1.3 nM | 1.44
12 | CCCc1noc(-c2ncn3c2CN=C(c2ccccc2)c2c(Cl)cccc2-3)n1 | 5.2 nM | 1.85
13 | CCc1nc(-c2ncn3c2CN=C(c2ccccc2Cl)c2ccccc2-3)no1 | 13 nM | 1.48
14 | Cc1noc(-c2ncn3c2CN=C(c2ccccc2Cl)c2cc(Cl)ccc2-3)n1 | 110 nM | 2.28
15 | CCc1noc(-c2ncn3c2CN=C(c2ccccc2)c2cc(Cl)ccc2-3)n1 | 160 nM | 2
16 | CC(C)c1nc(-c2ncn3c2CN=C(c2ccccc2)c2cc(Cl)ccc2-3)no1 | 53 nM | 2.89
17 | Cc1noc(-c2ncn3c2CN=C(c2ccccc2)c2c(F)cccc2-3)n1 | 8.3 nM | 1.84
18 | CC(C)c1noc(-c2ncn3c2CN=C(c2ccccc2)c2ccccc2-3)n1 | 52 nM | 1.7
19 | CC(C)(C)OC(=O)c1ncn2c1C1CCCN1C(=O)c1c(Br)cccc1-2 (stereo unspecified) | 0.6 nM | 1.34
20 | CC(C)c1nc(-c2ncn3c2CN=C(c2ccccc2)c2c(Cl)cccc2-3)no1 | 6.9 nM | 1.82
21 | CCc1nc(-c2ncn3c2CN=C(c2ccccc2Cl)c2cc(Cl)ccc2-3)no1 | 9.4 nM | 1.86
22 | CCCc1noc(-c2ncn3c2CN(C)C(=O)c2c(F)cccc2-3)n1 | 24 nM | 1.94
23 | CC(C)c1noc(-c2ncn3c2CN=C(c2ccccc2)c2c(F)cccc2-3)n1 | 1.4 nM | 2.03
24 | O=C(OCC1CC1)c1ncn2c1C1CCN1C(=O)c1c(Cl)cccc1-2 (stereo unspecified) | 4.2 nM | 1.7
25 | CCc1noc(-c2ncn3c2CN(C)C(=O)c2cc(Cl)ccc2-3)n1 | 600 nM | 0.91
26 | CC(C)c1nc(-c2ncn3c2CN=C(c2ccccc2Cl)c2ccccc2-3)no1 | 14 nM | 1.64

Row | Compound | IC50 [1] | GABA shift [2]
27 | Cc1noc(-c2ncn3c2CN(C)C(=O)c2c(Cl)cccc2-3)n1 | 8.1 nM | 1.51
28 | CC(C)c1noc(-c2ncn3c2CN=C(c2ccccc2)c2cc(Cl)ccc2-3)n1 | 120 nM | 1.06
29 | CCc1noc(-c2ncn3c2CN(C)C(=O)c2ccccc2-3)n1 | 51 nM | 1.79
30 | Cc1nc(-c2ncn3c2CN=C(c2ccccc2)c2cc(Cl)ccc2-3)no1 | 71 nM | 1.17
31 | Cc1nc(-c2ncn3c2CN=C(c2ccccc2Cl)c2cc(Cl)ccc2-3)no1 | 20 nM | 1.83
32 | CC(C)c1nc(-c2ncn3c2CN=C(c2ccccc2Cl)c2cc(Cl)ccc2-3)no1 | 12 nM | 2.79
33 | Cc1noc(-c2ncn3c2CN(C)C(=O)c2ccccc2-3)n1 | 67 nM | 1.5
34 | Cc1nc(-c2ncn3c2CN(C)C(=O)c2cc(F)ccc2-3)no1 | 21 nM | 1.53
35 | CC(C)c1noc(-c2ncn3c2CN=C(c2ccccc2Cl)c2ccccc2-3)n1 | 31 nM | 1.83
36 | Cc1nc(-c2ncn3c2CN=C(c2ccccc2)c2ccccc2-3)no1 | 7 nM | 1.56
37 | CCc1noc(-c2ncn3c2CN=C(c2ccccc2Cl)c2cc(Cl)ccc2-3)n1 | 25 nM | 2.11
38 | CCCc1nc(-c2ncn3c2CN(C)C(=O)c2ccccc2-3)no1 | 34 nM | 2
39 | Cc1noc(-c2ncn3c2CN=C(c2ccccc2)c2cc(Cl)ccc2-3)n1 | 180 nM | 1.84
40 | Cc1noc(-c2ncn3c2CN(C)C(=O)c2cc(F)ccc2-3)n1 | 50 nM | 1.47
41 | CC(C)c1nc(-c2ncn3c2CN(C)C(=O)c2ccccc2-3)no1 | 53 nM | 2.4
42 | CCc1nc(-c2ncn3c2CN(C)C(=O)c2c(F)cccc2-3)no1 | 15 nM | 1.44
43 | CCc1noc(-c2ncn3c2CN(C)C(=O)c2cc(F)ccc2-3)n1 | 105 nM | 2.34
44 | CC(C)c1noc(-c2ncn3c2CN(C)C(=O)c2c(F)cccc2-3)n1 | 67 nM | 2.31
45 | Cc1nc(-c2ncn3c2CN(C)C(=O)c2c(Cl)cccc2-3)no1 | 3.4 nM | 1.18
46 | CC(C)c1nc(-c2ncn3c2CN(C)C(=O)c2cc(F)ccc2-3)no1 | 43 nM | 2.76
47 | Cc1nc(-c2ncn3c2CN(C)C(=O)c2c(F)cccc2-3)no1 | 11 nM | 1.65
48 | CC(C)c1nc(-c2ncn3c2CN=C(c2ccccc2)c2ccccc2-3)no1 | 18 nM | 2.57
49 | CCCc1nc(-c2ncn3c2CN=C(c2ccccc2Cl)c2ccccc2-3)no1 | 12 nM | 1.68
50 | CC(C)c1nc(-c2ncn3c2CN(C)C(=O)c2c(Cl)cccc2-3)no1 | 3.6 nM | 2.37
51 | CC(C)c1nc(-c2ncn3c2CN=C(c2ccccc2)c2c(F)cccc2-3)no1 | 6.1 nM | 2.08
52 | CCCc1nc(-c2ncn3c2CN(C)C(=O)c2c(Cl)cccc2-3)no1 | 3.8 nM | 1.41

Row | Compound | IC50 [1] | GABA shift [2]
53 | Cc1nc(-c2ncn3c2CN=C(c2ccccc2Cl)c2ccccc2-3)no1 | 6.7 nM | 1.35
54 | Cc1nc(-c2ncn3c2CN=C(c2ccccc2)c2c(F)cccc2-3)no1 | 2.4 nM | 1.68
55 | CCc1nc(-c2ncn3c2CN(C)C(=O)c2c(Cl)cccc2-3)no1 | 6.4 nM | 1.12
56 | Cc1noc(-c2ncn3c2CN(C)C(=O)c2c(F)cccc2-3)n1 | 22 nM | 1.85
57 | CC(C)c1noc(-c2ncn3c2CN=C(c2ccccc2)c2c(Cl)cccc2-3)n1 | 7.2 nM | 1.91
58 | CCc1noc(-c2ncn3c2CN=C(c2ccccc2)c2c(F)cccc2-3)n1 | 9.8 nM | 2.31
59 | CCc1noc(-c2ncn3c2CN=C(c2ccccc2)c2ccccc2-3)n1 | 19 nM | 1.2
60 | CC(C)c1nc(-c2ncn3c2CN(C)C(=O)c2c(F)cccc2-3)no1 | 19 nM | 1.97
61 | CCc1nc(-c2ncn3c2CN(C)C(=O)c2ccccc2-3)no1 | 22 nM | 1.8
62 | CCc1nc(-c2ncn3c2CN=C(c2ccccc2)c2c(Cl)cccc2-3)no1 | 2.8 nM | 1.65
63 | CC(C)c1noc(-c2ncn3c2CN(C)C(=O)c2cc(F)ccc2-3)n1 | 100 nM | 1.86
64 | CCCc1noc(-c2ncn3c2CN(C)C(=O)c2cc(F)ccc2-3)n1 | 42 nM | 2
65 | CCCc1nc(-c2ncn3c2CN(C)C(=O)c2c(F)cccc2-3)no1 | 14 nM | 1.7
66 | Cc1nc(-c2ncn3c2CN(C)C(=O)c2ccccc2-3)no1 | 27 nM | 1.28
67 | CCc1nc(-c2ncn3c2CN(C)C(=O)c2cc(F)ccc2-3)no1 | 27 nM | 1.84
68 | CCCc1noc(-c2ncn3c2CN(C)C(=O)c2ccccc2-3)n1 | 120 nM | 2.08
69 | CCCc1nc(-c2ncn3c2CN=C(c2ccccc2)c2c(Cl)cccc2-3)no1 | 3.9 nM | 1.7
70 | CCc1noc(-c2ncn3c2CN(C)C(=O)c2c(F)cccc2-3)n1 | 42 nM | 2.4
71 | CCCc1noc(-c2ncn3c2CN=C(c2ccccc2)c2cc(Cl)ccc2-3)n1 | 120 nM | 2.57
72 | CC(C)c1noc(-c2ncn3c2CN(C)C(=O)c2ccccc2-3)n1 | 105 nM | 2.19
73 | CCc1nc(-c2ncn3c2CN=C(c2ccccc2)c2ccccc2-3)no1 | 16 nM | 2.11
74 | CCc1noc(-c2ncn3c2CN=C(c2ccccc2)c2c(Cl)cccc2-3)n1 | 4.1 nM | 2.21
75 | CCCc1nc(-c2ncn3c2CN=C(c2ccccc2)c2cc(Cl)ccc2-3)no1 | 45 nM | 2.22
76 | CC(C)c1noc(-c2ncn3c2CN(C)C(=O)c2c(Cl)cccc2-3)n1 | 14 nM | 1.86
77 | CCCc1nc(-c2ncn3c2CN(C)C(=O)c2cc(F)ccc2-3)no1 | 27 nM | 1.96
78 | CCc1nc(-c2ncn3c2CN=C(c2ccccc2)c2cc(Cl)ccc2-3)no1 | 44 nM | 2.43
